Screening data from PubChem.
S100A4 inh HTS = inhibitors of S100A4-myosin IIA peptide binding, primary screen, biochemical, fluorescence polarization, TAMRA-MyoIIA peptide; inhibition, % at 10.7 µM; hit rate 0.14% among 360,000; Protein S100-A4 (Homo sapiens), P26447; AID 652163, 2013;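 active means mean inhibition of at least 70% across replicates, with every replicate also reaching that level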
Target sequence (P26447 whole entry, looked up): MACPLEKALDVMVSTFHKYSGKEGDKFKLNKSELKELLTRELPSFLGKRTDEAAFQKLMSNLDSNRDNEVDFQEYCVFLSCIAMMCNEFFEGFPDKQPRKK
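Material: human S100A4 monomer with TAMRA-labelled myosin IIA peptide; buffer or medium: HEPES pH 7.2 with CaCl2, KCl, NaCl, DTT, Triton; compound dosing: one concentration per compound; schedule: 5 min incubation before reading; benchmarks: neutral control DMSO, positive control TFP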
F508del corr = F508del CFTR correction, initial screen, CFBE line, single point | CFBE cells, YFP halide quenching; stimulated with forskolin plus potentiator P3; % fluorescence drop versus neutral controls | activity (quench increase), % at 7.58 µM | hit rate 0.36% among 350,000;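 active means mean added fluorescence quench of at least 8% versus neutral control, with both replicates also reaching 8%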;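 further: cells transiently co-express mutant CFTR-F508del with the halide-sensitive YFP; corrector assay measuring rescue of mutant channel to the surface after 24 h compound exposure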
FGF22 binding = binders of human FGF22 protein, primary screen, FGF22 synaptogenesis inhibitor project, biophysical, thermal shift, single point; AID 651658, 2012; activity (Tm shift, normalised), % at 9.99 µM; hit rate 1.5% among 340,000; Fibroblast growth factor 22 (Homo sapiens), Q9HCT0; recombinant FGF22 thermal shift, SYPRO orange fluorescence; percent of sucrose octasulfate shift, DMSO zero;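 active means mean Tm shift, scaled 0 neutral to 100 positive control, at about 1.3% or above, every replicate too, limit read from the data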
dFosB activator = activators of delta FosB homodimer, primary screen, biochemical, fluorescence polarization, TAMRA-CDK5 oligo, single point; Protein FosB (Mus musculus), P13346; purified delta FosB; percent of positive-control signal above neutral wells; activation, % at 25 µM; hit rate 0.99% among 340,000; AID 493131, 2011;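 active means mean activation above about 17%, with every replicate also reaching it, limit read from the data, passing the limit was not always enough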
Target sequence (P13346 whole entry, looked up): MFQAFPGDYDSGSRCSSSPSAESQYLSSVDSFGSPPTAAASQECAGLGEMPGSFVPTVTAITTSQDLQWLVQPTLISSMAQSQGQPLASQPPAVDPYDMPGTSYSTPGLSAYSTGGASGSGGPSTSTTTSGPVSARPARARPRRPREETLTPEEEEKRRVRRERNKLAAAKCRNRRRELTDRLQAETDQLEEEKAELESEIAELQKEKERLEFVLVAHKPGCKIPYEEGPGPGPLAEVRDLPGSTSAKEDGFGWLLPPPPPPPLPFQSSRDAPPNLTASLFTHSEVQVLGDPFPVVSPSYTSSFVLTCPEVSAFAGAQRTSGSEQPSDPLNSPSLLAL
Numbers without * were called inactive; ? = inconclusive; . = no result shown. Sampled rows, rich in hits. Any-hit rate of the full collection: about 2.2%.

SMILES | S100A4 inh HTS | F508del corr | FGF22 binding | dFosB activator
N/C(=N\N=Cc1ccc2c(c1)OCO2)NN=Cc1ccc2c(c1)OCO2 | 1.8 | -2.0 | -0.1 | 42.0*
O=C(Cn1c(NCCO)nc2ccccc21)NCC1CCCO1 (configuration not stated) | -0.1 | -7.2 | 43.1* | 5.3
C[C@H]1CN([C@@H](C)CO)C(=O)c2cccc(NC(=O)C3CCCCC3)c2O[C@@H]1CN(C)Cc1ccc(Oc2ccccc2)cc1 | -2.9 | -2.6 | -0.3 | .
CC(NC(=S)NC(=O)c1ccccc1Br)c1ccccc1 (configuration not stated) | -10.6 | -2.3 | 0.1 | -3.7
COc1ccc(Cn2nnnc2C(c2cc3cc(C)ccc3[nH]c2=O)N2CCN(C)CC2)cc1 (configuration not stated) | -6.1 | 3.1 | 43.5* | -6.9
CSc1ccccc1NC(=O)c1cc(-c2ccc3c(c2)OCO3)on1 | -11.7 | 2.3 | 0.1 | 7.7
COc1ccc(-c2cnnn2-c2ccc(NC(=O)/C=C/c3ccc(OC)c(OC)c3)cc2)cc1 | -0.6 | . | 0.1 | 2.2
COCCn1c(=N)c(C(=O)NCCc2ccccc2)cc2c(=O)n3cccc(C)c3nc21 | . | . | . | -1.9
O=C(Nc1nccs1)C1CC(=O)N(Cc2ccco2)C1 (configuration not stated) | 2.1 | -2.4 | 43.1* | -0.4
COc1cc(OC)c(-c2c3cc(O)c(=O)cc-3oc3cc(O)c(O)cc23)cc1OC | -18.2 | 20.7* | 0.7 | 21.9*
CCOc1ccccc1-c1cc(C(=O)N/N=C/c2ccc3c(c2)OCO3)c2ccccc2n1 | . | . | . | 3.3
COCC(=O)Nc1ccc2c(c1)OC[C@@H](C)N(Cc1cccnc1)C[C@@H](C)[C@H](OC)CN(C)C2=O | 5.6 | -1.4 | -0.2 | .
CCCn1c(CN2CCN(C(=O)OCC)CC2)nc2cc(NC(=O)CC)ccc21 | -1.0 | 8.6* | 0.1 | -19.2
COC(=O)c1c(NC(=O)CSc2ccccc2N)sc(C)c1C | 0.2 | -1.4 | 42.9* | -8.0
CN(C)CCN(C(=O)CCc1ccccc1)c1nc2c(F)cc(F)cc2s1 | 2.2 | -0.2 | 0.4 | 2.7
CCN(CC)CCOc1ccc2c(c1)C(=NO)c1cc(OCCN(CC)CC)ccc1-2 | . | . | . | 55.8*
CCOc1ccc(S(=O)(=O)Nc2ccc3c(c2)OCO3)c2cccnc12 | . | . | . | -6.7
C[C@@H]1CCCCO[C@H](CN(C)Cc2ccncc2)[C@@H](C)CN([C@@H](C)CO)C(=O)c2cc(NC(=O)CCCN(C)C)ccc2O1 | . | 0.5 | . | .
CC(C(=O)Nc1ccccc1C(=O)O)n1c(C(F)(F)F)nc2ccccc21 (configuration not stated) | -5.5 | 0.7 | 43.1* | 6.9
CNC[C@H]1Oc2ncc(-c3cccc(F)c3)cc2C(=O)N([C@@H](C)CO)C[C@H]1C | -9.9 | -0.1 | -0.1 | .
COc1ccc(COc2cc(-c3cccc(OC)c3)nc3ccc(NC(=O)c4ccc(OC)cc4)cc23)cc1 | 0.3 | 8.2* | 0.6 | ?
CN(C)CCCNC(=O)C[C@@H]1C=C[C@@H](NC(=O)c2ccccc2F)[C@H](CO)O1 | 16.0 | -0.3 | -0.4 | .
CC(=O)Nc1cccc(-c2cc(NC(C)=O)c3ncc(-c4cccc(C(C)=O)c4)n3c2)c1 | 4.7 | -4.9 | 43.2* | .
O=C(NN=C(c1ccccc1)c1ccccc1)C(CCl)C1CCCCC1 (configuration not stated) | 4.0 | -2.5 | 0.0 | -2.1
COc1ccccc1-c1ccc([C@@H]2[C@@H](CO)N(C(=O)C3CCOCC3)[C@H]2C#N)cc1 | -4.9 | -5.4 | 0.0 | .
